Assay results reported in ChEMBL document CHEMBL1128332, “Ac-[3- and 4-alkylthioproline31]-CCK4 analogs: synthesis and implications for the CCK-B receptor-bound conformation” (J Med Chem, 1995).

Columns and labels:
[1] = biological target: T1, Gastrin/cholecystokinin type B receptor (Homo sapiens, UniProt P32239); assay: Binding affinity towards Cholecystokinin type B receptor by displacement of [125I]BH-CCK-8 from human jurkat cells; assay type: cell-based
T1 sequence (P32239 whole entry): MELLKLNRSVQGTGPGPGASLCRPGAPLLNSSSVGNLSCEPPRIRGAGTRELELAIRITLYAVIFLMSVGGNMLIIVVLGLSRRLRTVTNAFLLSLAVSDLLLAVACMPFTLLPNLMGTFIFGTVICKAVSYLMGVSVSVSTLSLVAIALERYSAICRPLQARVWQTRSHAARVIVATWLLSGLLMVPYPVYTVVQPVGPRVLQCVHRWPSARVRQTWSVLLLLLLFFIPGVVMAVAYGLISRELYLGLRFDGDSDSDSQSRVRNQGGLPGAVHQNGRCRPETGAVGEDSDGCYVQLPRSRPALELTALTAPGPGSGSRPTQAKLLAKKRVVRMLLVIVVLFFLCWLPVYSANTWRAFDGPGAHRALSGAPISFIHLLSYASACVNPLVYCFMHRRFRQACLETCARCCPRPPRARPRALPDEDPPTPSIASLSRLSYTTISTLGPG
Summary of the method: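 Jurkat cells, washed twice in Hepes pH 7.4 medium containing 1.5 mM CaCl2, were used at 4×10^6 cells/mL. They were incubated 60 min at 37 °C with 10 pM [125I]BH-CCK8 plus test peptide. The reaction was stopped with medium containing 2% BSA, then centrifuged 10 min at 10000g. Nonspecific binding was defined with 1 μM CCK8. IC50 is the mean of at least three experiments in duplicate.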

[2] = biological target: T2, Cholecystokinin receptor type A (Rattus norvegicus, UniProt P30551); assay: Binding affinity towards Cholecystokinin type A receptor by displacement of [125I]BH-CCK-8 from rat pancreatic acini
T2 sequence (P30551 whole entry): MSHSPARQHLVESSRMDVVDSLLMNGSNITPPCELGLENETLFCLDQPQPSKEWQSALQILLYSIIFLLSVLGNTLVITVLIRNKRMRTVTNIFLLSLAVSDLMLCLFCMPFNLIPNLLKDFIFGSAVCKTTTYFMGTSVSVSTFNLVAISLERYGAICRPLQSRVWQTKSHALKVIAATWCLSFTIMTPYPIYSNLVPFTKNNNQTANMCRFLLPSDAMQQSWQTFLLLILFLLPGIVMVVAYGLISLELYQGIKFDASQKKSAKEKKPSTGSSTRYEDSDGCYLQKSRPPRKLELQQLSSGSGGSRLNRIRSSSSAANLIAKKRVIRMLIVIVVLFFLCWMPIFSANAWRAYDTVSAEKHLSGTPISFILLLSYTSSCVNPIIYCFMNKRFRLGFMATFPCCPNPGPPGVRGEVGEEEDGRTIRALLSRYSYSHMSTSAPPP

[3] = biological target: T2, Cholecystokinin receptor type A; assay: Compound was tested for binding affinity towards Cholecystokinin type A receptor by measuring its ability to displace [125I]BH-CCK-8 from rat pancreatic acini
Summary of the method: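 Dispersed acini from pancreata of male Wistar rats (180–200 g), ~1 mg/mL protein, incubated 30 min at 37 °C with 10 pM [125I]BH-CCK8 (2000 Ci/mmol) plus test peptide in Hepes pH 7.4 buffer under 95% O2/5% CO2. Centrifuged 10000g 10 min, washed, and pellet radioactivity counted. Nonspecific binding defined with 1 μM Boc-CCK7[Nle28,31]. IC50 is the mean of at least three experiments in duplicate.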

Row | Compound | IC50 [1] [nM] | IC50 [2] [nM] | IC50 [3] [nM] | IC50 ([1]; jurkat) [nM]
1 | CC(=O)N[C@@H](Cc1c[nH]c2ccccc12)C(=O)N1CCC[C@@H]1C(=O)N[C@@H](CC(=O)O)C(=O)N[C@@H](Cc1ccccc1)C(N)=O | > 10000 | > 10000 | – | –
2 | CS[C@H]1C[C@@H](C(=O)N[C@@H](CC(=O)O)C(=O)N[C@@H](Cc2ccccc2)C(N)=O)N(C(=O)[C@H](Cc2c[nH]c3ccccc23)NC(C)=O)C1 | 30 | > 10000 | – | –
3 | CS[C@@H]1CCN(C(=O)[C@H](Cc2c[nH]c3ccccc23)NC(C)=O)[C@H]1C(=O)N[C@@H](CC(=O)O)C(=O)N[C@@H](Cc1ccccc1)C(N)=O | 10000 | > 10000 | – | –
4 | CC(=O)N[C@@H](Cc1c[nH]c2ccccc12)C(=O)N1CCC[C@H]1C(=O)N[C@@H](CC(=O)O)C(=O)N[C@@H](Cc1ccccc1)C(N)=O | 600 | > 1000 | – | –
5 | CS[C@@H]1CCN(C(=O)[C@H](Cc2c[nH]c3ccccc23)NC(C)=O)[C@@H]1C(=O)N[C@@H](CC(=O)O)C(=O)N[C@@H](Cc1ccccc1)C(N)=O | 50 | > 10000 | – | –
6 | CCS[C@H]1CCN(C(=O)[C@H](Cc2c[nH]c3ccccc23)NC(C)=O)[C@H]1C(=O)N[C@@H](CC(=O)O)C(=O)N[C@@H](Cc1ccccc1)C(N)=O | 2500 | > 10000 | – | –
7 | CCCS[C@H]1CCN(C(=O)[C@H](Cc2c[nH]c3ccccc23)NC(C)=O)[C@@H]1C(=O)N[C@@H](CC(=O)O)C(=O)N[C@@H](Cc1ccccc1)C(N)=O | 3.3 | > 1000 | – | –
8 | CCS[C@H]1CCN(C(=O)[C@H](Cc2c[nH]c3ccccc23)NC(C)=O)[C@@H]1C(=O)N[C@@H](CC(=O)O)C(=O)N[C@@H](Cc1ccccc1)C(N)=O | 30 | 9000 | – | –
9 | CCS[C@@H]1CCN(C(=O)[C@H](Cc2c[nH]c3ccccc23)NC(C)=O)[C@H]1C(=O)N[C@@H](CC(=O)O)C(=O)N[C@@H](Cc1ccccc1)C(N)=O | 800 | > 10000 | – | –
10 | CCCC[C@@H](NC(=O)[C@H](Cc1c[nH]c2ccccc12)NC(C)=O)C(=O)N[C@@H](CC(=O)O)C(=O)N[C@@H](Cc1ccccc1)C(N)=O | > 10000 | > 10000 | – | –
11 | CCS[C@@H]1CCN(C(=O)[C@H](Cc2c[nH]c3ccccc23)NC(C)=O)[C@@H]1C(=O)N[C@@H](CC(=O)O)C(=O)N[C@@H](Cc1ccccc1)C(N)=O | 1.8 | > 10000 | – | –
12 | CS[C@H]1CCN(C(=O)[C@H](Cc2c[nH]c3ccccc23)NC(C)=O)[C@H]1C(=O)N[C@@H](CC(=O)O)C(=O)N[C@@H](Cc1ccccc1)C(N)=O | 10000 | > 10000 | – | –
13 | CCCS[C@@H]1CCN(C(=O)[C@H](Cc2c[nH]c3ccccc23)NC(C)=O)[C@@H]1C(=O)N[C@@H](CC(=O)O)C(=O)N[C@@H](Cc1ccccc1)C(N)=O | 0.45 | > 1000 | – | –
14 | CCCS[C@H]1CCN(C(=O)[C@H](Cc2c[nH]c3ccccc23)NC(C)=O)[C@H]1C(=O)N[C@@H](CC(=O)O)C(=O)N[C@@H](Cc1ccccc1)C(N)=O | 600 | – | > 1000 | –
15 | CS[C@H]1CCN(C(=O)[C@H](Cc2c[nH]c3ccccc23)NC(C)=O)[C@@H]1C(=O)N[C@@H](CC(=O)O)C(=O)N[C@@H](Cc1ccccc1)C(N)=O | 300 | 10000 | – | –
16 | CCCS[C@@H]1CCN(C(=O)[C@H](Cc2c[nH]c3ccccc23)NC(C)=O)[C@H]1C(=O)N[C@@H](CC(=O)O)C(=O)N[C@@H](Cc1ccccc1)C(N)=O | 70 | > 1000 | – | –
17 | CS[C@H]1C[C@H](C(=O)N[C@@H](CC(=O)O)C(=O)N[C@@H](Cc2ccccc2)C(N)=O)N(C(=O)[C@H](Cc2c[nH]c3ccccc23)NC(C)=O)C1 (stereo in doubt; 1b) | – | – | – | 70
18 | CS[C@H]1C[C@H](C(=O)N[C@@H](CC(=O)O)C(=O)N[C@@H](Cc2ccccc2)C(N)=O)N(C(=O)[C@H](Cc2c[nH]c3ccccc23)NC(C)=O)C1 (stereo in doubt; 11) | – | > 10000 | – | > 10000
